Activity calls are given as the source filed them.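 Rule for the calls: active = VEGF mRNA rise whose fitted curve reaches 40% activation within the highest concentration tested on that sample; inactive = the rest, including effects opposite to expected.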
Each molecule was assayed on U2OS VEGF mRNA induction, RT-PCR (assay: VEGF mRNA induction in U2OS cells, dose response, orthogonal assay for HIF pathway activator project, cell-based, RT-PCR, dry powder, set 2 (AID 493238)).
Outline: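 Material: U2OS human osteosarcoma cells | Input: 2,000 U2OS cells per well | Doses: Compound dose series, pinned in duplicate | Incubation: 24 h pre-growth at 37 °C, 24 h compound treatment | Technique: Duplex TaqMan RT-qPCR (FAM VEGF-A, VIC beta-actin), 40 cycles, post-lysis | Controls: DMSO negative control | Replicates: Duplicate compound pinning per dose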

Structure (SMILES)	AC40
CC1CN(Cc2ccc(O)c3ncccc23)CC(C)O1 (centres undefined)	9.15 µM
Cc1ccc(CNc2nc(-c3ccccn3)nnc2-c2ccccc2)cc1C	0.772 µM
O=C(NCCCCO)c1cc(-c2ccccc2)on1	5.01 µM
CCCCNC(=O)c1cc(-c2ccccc2)on1	14.6 µM
Cc1cccc(CNc2nc(-c3ccccn3)nnc2-c2ccccc2)c1	1.45 µM
O=C(NCCCO)c1cc(-c2ccccc2)on1	11.5 µM
c1ccc(-c2csc(Nc3nc(-c4ccccn4)nnc3-c3ccccc3)n2)cc1	0.597 µM
O=C(NCC1CC1)c1cc(-c2ccccc2)on1	17.2 µM
Cc1ccc(Nc2nc(-c3ccccn3)nnc2-c2ccccc2)cn1	6.12 µM
C[C@@H](Nc1nc(-c2ccccn2)nnc1-c1ccccc1)c1ccccc1	2.22 µM
c1ccc(-c2nnc(-c3ccccn3)nc2NCC2CCOCC2)cc1	7.58 µM
O=C(NC1CCc2ccccc2C1)c1cc(-c2ccccc2)on1 (centres undefined)	> 38 µM (inactive)
c1ccc(-c2nnc(-c3ccccn3)nc2NCC2CC2)cc1	2.4 µM
Oc1ccc(CN2CCC(Cc3ccccc3)CC2)c2cccnc12	6.76 µM
C=CCNc1nc(-c2ccccn2)nnc1-c1ccccc1	4.47 µM
c1ccc(-c2nnc(-c3ccccn3)nc2N2CCC(N3CCOCC3)CC2)cc1	6.52 µM
c1ccc(-c2cccc(CNc3nc(-c4ccccn4)nnc3-c3ccccc3)c2)cc1	0.601 µM
c1ccc(-c2nnc(-c3ccccn3)nc2Nc2cnc3ccccc3n2)cc1	1.1 µM
C[C@@H](Nc1nc(-c2ccccn2)nnc1-c1ccccc1)C1CCCCC1	0.571 µM
OCC1CCN(Cc2ccc(O)c3ncccc23)CC1	3.56 µM
c1ccc(-c2nnc(-c3ccccn3)nc2N2CCC(c3ccccc3)C2)cc1 (centres undefined)	1.52 µM
CC(C)(C)OC(=O)N1CCN(Cc2ccc(O)c3ncccc23)CC1	10.2 µM

Structure (SMILES)	AC40
Clc1cccc(CNc2nc(-c3ccccn3)nnc2-c2ccccc2)c1	0.87 µM
O=C(NCCCn1ccnc1)c1cc(-c2ccccc2)on1	10.7 µM
c1ccc(CNc2nc(-c3ccccn3)nnc2-c2ccccc2)cc1	1.6 µM
O=C(NCCN1CCOCC1)c1cc(-c2ccccc2)on1	28.8 µM
c1ccc(CCNc2nc(-c3ccccn3)nnc2-c2ccccc2)cc1	4.92 µM
c1ccc(-c2nnc(-c3ccccn3)nc2NCC2CCCCC2)cc1	1.3 µM
COc1ccc(CNc2nc(-c3ccccn3)nnc2-c2ccccc2)cc1	1.92 µM
CC(C)(C)CCNC(=O)c1cc(-c2ccccc2)on1	> 38 µM (inactive)
O=C(Nc1ncc2ccccc2n1)c1cc(-c2ccccc2)on1	36.2 µM
Oc1ccc(CN2CCC3CCCCC3C2)c2cccnc12 (centres undefined)	3.2 µM
c1ccc(-c2ccc(CNc3nc(-c4ccccn4)nnc3-c3ccccc3)cc2)cc1	0.303 µM
c1ccc(-c2nnc(-c3ccccn3)nc2Nc2nc3ccccc3s2)cc1	0.51 µM
OCCCNc1nc(-c2ccccn2)nnc1-c1ccccc1	8.34 µM
c1ccc(-c2nnc(-c3ccccn3)nc2N2CCC(C3CCCCC3)C2)cc1 (centres undefined)	0.843 µM
Cc1ccccc1CNc1nc(-c2ccccn2)nnc1-c1ccccc1	1.02 µM
CC(C)(C)c1ccc(CNc2nc(-c3ccccn3)nnc2-c2ccccc2)cc1	0.397 µM
CN1CCN(c2nc(-c3ccccn3)nnc2-c2ccccc2)CC1	5.95 µM
COc1cccc(CNc2nc(-c3ccccn3)nnc2-c2ccccc2)c1	1.78 µM
O=C(Nc1cn2ccccc2n1)c1cc(-c2ccccc2)on1	18.6 µM
OCC1CCN(c2nc(-c3ccccn3)nnc2-c2ccccc2)CC1	10.5 µM
Cn1c(-c2ccccc2)cnc1NC(=O)c1cc(-c2ccccc2)on1	35.2 µM
COc1ccccc1N1CCN(Cc2ccc(O)c3ncccc23)CC1	0.519 µM

From PubChem BioAssay AID493238 (Broad Institute, 2011)
